Source: ChEMBL document CHEMBL1141840, “Antifungal metabolites from the marine sponge Pachastrissa sp.: new bengamide and bengazole derivatives” (1999)
Values after ≈ are worked out from the molar mass of the structure shown. Active and inactive are the calls of the source. The calls are words filed in the database; no cut-off is given here.

Legend:
[1] = tested on: Saccharomyces cerevisiae; test: Antimicrobial activity against Saccharomyces cerevisiae ATCC 28383 after 24 hrs by liquid-phase turbidimetric system; format: functional, organism-based
Outline: (§1)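 Fungal growth followed in liquid culture by turbidimetry, read automatically every 30 min over 24 h, with compounds tested at various concentrations.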

[2] = tested on: Candida albicans; test: Antifungal activity against Candida albicans CIP 118079 after 24 hrs by liquid-phase turbidimetric system; format: functional; conditions: for MIC: CIP 118079, 24 h; outline: as §1

SMILES	MIC [2] [µg/mL]	Activity [1]	Activity [2]
CO[C@@H](C(=O)N[C@H]1CC[C@H](OC(=O)CCCCCCCCCCCC(C)C)CNC1=O)[C@H](O)[C@@H](O)[C@H](O)/C=C/C(C)C	–	inactive	inactive
CCCCCCCCCCCCCC(=O)O[C@H]1CC[C@H](NC(=O)[C@H](OC)[C@H](O)[C@@H](O)[C@H](O)/C=C/C(C)C)C(=O)N(C)C1	–	inactive	inactive
CO[C@@H](C(=O)N[C@H]1CCCCNC1=O)[C@H](O)[C@@H](O)[C@H](O)/C=C/C(C)C	–	inactive	inactive
CC(C)CCCCCCCCCCCC(=O)O[C@H](C[C@H](O)[C@H](O)[C@H](C)O)c1coc(Cc2cnco2)n1	0.8 (≈ 1.53 µM)	inactive	–
CCCCCCCCCCCCCC(=O)O[C@H](C[C@H](O)[C@H](O)[C@H](C)O)c1coc(Cc2cnco2)n1	0.8 (≈ 1.57 µM)	inactive	–
CCCCCCCCCCCCCC(=O)O[C@@H](C)[C@@H](O)[C@@H](O)C[C@@H](O)c1coc(Cc2cnco2)n1	0.8 (≈ 1.57 µM)	inactive	–
CCCCCCCCCCCCCC(=O)O[C@H]1CC[C@H](NC(=O)[C@H](OC)[C@H](O)[C@@H](O)[C@H](O)/C=C/C(C)C)C(=O)NC1	–	inactive	inactive
C[C@H](O)[C@@H](O)[C@@H](O)C[C@@H](O)c1coc(Cc2cnco2)n1	–	inactive	inactive
CC(C)CCCCCCCCCCCCC(=O)O[C@@H](C)[C@@H](O)[C@@H](O)C[C@@H](O)c1coc(Cc2cnco2)n1	0.8 (≈ 1.49 µM)	inactive	–

Further lines, with some results ahead:

MIC [2] [µg/mL]	SMILES	Activity [1]	Activity [2]
0.8 (≈ 1.49 µM)	CCCCCCCCCCCCCCCC(=O)O[C@H](C[C@H](O)[C@H](O)[C@H](C)O)c1coc(Cc2cnco2)n1	inactive	–
0.8 (≈ 1.49 µM)	CC(C)CCCCCCCCCCCCC(=O)O[C@H](C[C@H](O)[C@H](O)[C@H](C)O)c1coc(Cc2cnco2)n1	inactive	–
0.8 (≈ 1.53 µM)	CCCCCCCCCCCCCCC(=O)O[C@@H](C)[C@@H](O)[C@@H](O)C[C@@H](O)c1coc(Cc2cnco2)n1	inactive	–
0.8 (≈ 1.49 µM)	CCCCCCCCCCCCCCCC(=O)O[C@@H](C)[C@@H](O)[C@@H](O)C[C@@H](O)c1coc(Cc2cnco2)n1	inactive	–
0.8 (≈ 1.53 µM)	CC(C)CCCCCCCCCCCC(=O)O[C@@H](C)[C@@H](O)[C@@H](O)C[C@@H](O)c1coc(Cc2cnco2)n1	inactive	–
0.8 (≈ 1.53 µM)	CCCCCCCCCCCCCCC(=O)O[C@H](C[C@H](O)[C@H](O)[C@H](C)O)c1coc(Cc2cnco2)n1	inactive	–
